Here are results for 14 compounds from ChEMBL document CHEMBL4342524, “Discovery of M-808 as a Highly Potent, Covalent, Small-Molecule Inhibitor of the Menin-MLL Interaction with Strong In Vivo Antitumor Activity” (J Med Chem, 2020).

One series concerns MV4-11. Put plainly: Growth inhibition of human MV4-11 cells after 7 days by WST-8 assay. In kind it is functional, cell-based. The conditions noted are these: MV4-11, 168 h. The essentials:
(§1)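 Cells cultured in IMDM or RPMI 1640 with 10% FBS at 37 °C, 5% CO2. Growth read by WST-8 at 450 nm after at least 1 h with reagent. Signals normalized to untreated cells and IC50 fitted by nonlinear regression; mean and SD from three independent experiments.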
(In general: Tetrazolium dyes change colour on reduction, which living cells bring about.)

A further series concerns MOLM-13. Put plainly: Growth inhibition of human MOLM13 cells after 7 days by WST-8 assay. Format: functional, cell-based. Conditions: MOLM-13, 168 h. The essentials: as §1
The test system of a further series is HL-60. The series is described as follows: Growth inhibition of human HL60 cells after 7 days by WST-8 assay. In kind it is functional, cell-based. Conditions: HL-60, 168 h. The essentials:
as §1

Series [1] has as its target T1, Menin (Homo sapiens, UniProt O00255).
T1 sequence (O00255 whole entry): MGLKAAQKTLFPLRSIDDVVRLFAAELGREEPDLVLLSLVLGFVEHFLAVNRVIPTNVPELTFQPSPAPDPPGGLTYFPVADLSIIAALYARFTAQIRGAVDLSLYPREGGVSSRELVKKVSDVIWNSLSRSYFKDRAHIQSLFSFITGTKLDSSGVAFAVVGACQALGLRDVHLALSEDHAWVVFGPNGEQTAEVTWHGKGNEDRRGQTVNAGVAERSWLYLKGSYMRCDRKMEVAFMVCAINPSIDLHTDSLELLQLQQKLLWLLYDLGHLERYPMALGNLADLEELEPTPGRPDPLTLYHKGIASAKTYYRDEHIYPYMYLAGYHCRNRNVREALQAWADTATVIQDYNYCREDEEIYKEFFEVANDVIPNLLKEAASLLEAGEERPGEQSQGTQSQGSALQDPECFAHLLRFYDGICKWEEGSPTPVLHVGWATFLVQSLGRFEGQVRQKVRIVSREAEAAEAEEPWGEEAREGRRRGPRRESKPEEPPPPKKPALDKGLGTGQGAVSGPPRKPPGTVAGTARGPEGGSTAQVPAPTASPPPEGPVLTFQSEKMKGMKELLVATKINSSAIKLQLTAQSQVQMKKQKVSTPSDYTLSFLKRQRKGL
The series is described as follows: Inhibition of menin (unknown origin) by fluorescence polarization assay. The essentials: (§2)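 Competitive FP assay: 4 nM menin and 2 nM fluorescein-labeled tracer (final concentrations) in PBS with 100 μg/mL bovine γ-globulin and 0.01% Triton X-100. Compounds added from DMSO at varying concentrations and incubated 1 h at room temperature. IC50 obtained by nonlinear sigmoidal fitting of the FP decrease against total compound concentration.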
On the technique in general: In fluorescence polarisation assays a small probe gives low polarisation when free and higher when bound to something large.

Series [2] addresses T2, Menin (Homo sapiens) (UniProt O00255).
T2 sequence (whole entry): T1 sequence (O00255 whole entry)
The series is described as follows: Covalent binding affinity to human menin assessed as protein-compound complex formation at protein to compound ratio of 1:1.2 after 1 hr by LC-MS analysis relative to control. The essentials: (§3)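 Diluted to 1 mg/mL, then run on reverse-phase C4 LC with a 5–100% MeCN/0.2% formic acid gradient and Q-TOF MS. Intact masses obtained by maximum-entropy deconvolution.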

The target of series [3] is T2, Menin (Homo sapiens). Put plainly: Covalent binding affinity to human menin assessed as protein-compound complex formation at protein to compound ratio of 1:1.2 measured after overnight incubation by LC-MS analysis relative to control. The essentials: as §3
Series [4] addresses T1, Menin. Put plainly: Inhibition of fluorescent labeled tracer binding to Menin (unknown origin) after 1 hr by fluorescence polarization competitive binding assay. The essentials:
as §2

The test system of series [5] is Mus musculus. The series is described as follows: Downregulation of Hoxa9 expression in tumors of CB-17 SCID mouse xenografted with human MV4-11 cells at 10 mg/kg, iv administered as single dose and measured after 24 hrs by RT-qPCR analysis. In kind it is functional, organism-based. The essentials: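 MV4;11 subcutaneous xenografts in female C.B-17 SCID mice; single IV dose of 10 mg/kg or vehicle. Tumors collected 24 h post-dose, 3 mice per group, snap-frozen and powdered. Total RNA converted to cDNA; HOXA9, MEIS1 and GAPDH measured by TaqMan real-time PCR; relative expression by comparative Ct.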
In general terms: Xenograft models place foreign cells or tissue in a host animal.

Series [6] concerns Mus musculus. The series is described as follows: Downregulation of MEIS1 expression in tumors of CB-17 SCID mouse xenografted with human MV4-11 cells at 10 mg/kg, iv administered as single dose and measured after 24 hrs by RT-qPCR analysis relative to control. Format: functional. The essentials:
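Female C.B-17 SCID mice bearing subcutaneous MV4;11 flank xenografts were given a single IV dose (vehicle control). Tumors were harvested at 24 h, 3 mice per time point, snap-frozen in liquid N2 and ground. Total RNA was reverse-transcribed, and HOXA9, MEIS1 and GAPDH were measured by TaqMan real-time PCR. Relative expression was calculated by the comparative Ct method.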

Series [7] can be described thus: Toxicity in SCID mouse assessed as drug tolerability at 10 mg/kg, iv administered every other day for 1 week. The conditions noted are these: in vivo, 168 h. In kind it is organism-based.
A short description of series [8]: Toxicity in SCID mouse assessed as reduction in body weight at 25 mg/kg, iv administered every other day for 1 week relative to control. Also noted: scale not given: the % may be the effect or the level left. Format: organism-based. Conditions: in vivo, 168 h.

SMILES strings stand for the structures. Active and inactive are the calls of the source. No cut-off for these calls is given here. A value given as a limit tells only on which side of the number the result lay.

What is called IC50 is the midpoint of a concentration-inhibition curve.

Turning to `COC(=O)N[C@H]1CCC[C@@H]1[C@](C#N)(c1cccc(F)c1)C1CCN(CC2CN(c3ccc(S(=O)(=O)C4CN(C(=O)/C=C/CN(C)C)C4)cc3)C2)CC1`, the half-inhibitory concentration (IC50) with MV4-11 turned out to be 4 nM; in the series on MOLM-13, 19 nM; in the series on HL-60, 1500 nM; at Menin [1] it was 3.3 nM. The Activity at Menin (Homo sapiens) [2] came to 95%; at Menin (Homo sapiens) [3], 100%.
For `CCc1nccn1C[C@@](c1cccc(F)c1)(C1CCN(CC2CN(c3ccc(S(=O)(=O)C4CN(C(=O)/C=C/CN(C)C)C4)cc3)C2)CC1)[C@H]1CCC[C@@H]1NC(=O)OC`, the IC50 was 1.7 nM at Menin [4], 2 nM with MV4-11, 11 nM with MOLM-13 and more than 10000 nM in the series on HL-60. Besides, the Activity on Menin (Homo sapiens) [2] and on Menin (Homo sapiens) [3] was 100% in each case.
For `COC(=O)N[C@H]1CCC[C@@H]1[C@](CN1CCC1)(c1cccc(F)c1)C1CCN(CC2CN(c3ccc(S(=O)(=O)C4CN(C(=O)/C=C/CN5CC(F)C5)C4)cc3)C2)CC1`, the IC50 came to 1 nM in the series on MV4-11, 3 nM with MOLM-13 and 2000 nM with HL-60. The Activity came to 20% on Menin (Homo sapiens) [2] and 75% on Menin (Homo sapiens) [3].
On to `COC(=O)N[C@H]1CCC[C@@H]1[C@](CN1CCCCC1)(c1cccc(F)c1)C1CCN(CC2CN(c3ccc(S(=O)(=O)C4CN(C(=O)/C=C/CN(C)C)C4)cc3)C2)CC1`, for which the results for the IC50 in the series with MV4-11, with MOLM-13 and in the series on HL-60 were 40 nM, 157 nM and 600 nM, respectively.
As for `COC(=O)N[C@H]1CCC[C@@H]1[C@](CN(C)C)(c1cccc(F)c1)C1CCN(CC2CN(c3ccc(S(=O)(=O)C4CN(C(=O)/C=C/CN(C)C)C4)cc3)C2)CC1`, the IC50 came to 1.1 nM in the series on MV4-11, 2 nM in the series with MOLM-13 and 700 nM in the series on HL-60.
Consider `COC(=O)N[C@H]1CCC[C@@H]1[C@](Cn1ccnn1)(c1cccc(F)c1)C1CCN(CC2CN(c3ccc(S(=O)(=O)C4CN(C(=O)/C=C/CN(C)C)C4)cc3)C2)CC1`, for which the IC50 with MOLM-13 amounted to 14 nM; in the series on HL-60, 4800 nM.
On to `COC(=O)N[C@H]1CCC[C@@H]1[C@](CN1CCC1)(c1cccc(F)c1)C1CCN(CC2CN(c3ccc(S(=O)(=O)C4CN(C(=O)/C=C/CN5CC(F)(F)C5)C4)cc3)C2)CC1`, for which the IC50 in the series with MV4-11 was determined as 4 nM; in the series on MOLM-13, 15 nM; in the series on HL-60, 2800 nM. Also, the Activity at Menin (Homo sapiens) [2] and on Menin (Homo sapiens) [3] was 0% in each case.
In the case of `COC(=O)N[C@H]1CCC[C@@H]1[C@](CN1CCC1)(c1cccc(F)c1)C1CCN(CC2CN(c3ccc(S(=O)(=O)C4CN(C(=O)/C=C/CN5CCC(F)CC5)C4)cc3)C2)CC1`, the values for the IC50 in the series on MV4-11, with MOLM-13 and in the series on HL-60 were 3 nM, 21 nM and 3600 nM, respectively. Also, the Activity on Menin (Homo sapiens) [2] came to 20%; on Menin (Homo sapiens) [3], 100%.
Regarding `C=CC(=O)N1CC(S(=O)(=O)c2ccc(N3CC(CN4CCC([C@@](CN5CCC5)(c5cccc(F)c5)[C@H]5CCC[C@@H]5NC(=O)OC)CC4)C3)cc2)C1`, the IC50 with MV4-11 was found to be 23 nM; in the series on MOLM-13, 374 nM; in the series with HL-60 it was 2600 nM. Also, the values for the Activity on Menin (Homo sapiens) [2] and on Menin (Homo sapiens) [3] were 50% and 75%, respectively.
Consider `COC(=O)N[C@H]1CCC[C@@H]1[C@](CN1CCC1)(c1cccc(F)c1)C1CCN(CC2CN(c3ccc(S(=O)(=O)C4CN(C(=O)/C=C/CN5CCC5)C4)cc3)C2)CC1`, for which the IC50 in the series with MOLM-13 came out at 3 nM; with HL-60, 2100 nM. Also, the Activity at Menin (Homo sapiens) [2] turned out to be 75%; on Menin (Homo sapiens) [3], 100%.
As for `COC(=O)N[C@H]1CCC[C@@H]1[C@](CN1CCCC1)(c1cccc(F)c1)C1CCN(CC2CN(c3ccc(S(=O)(=O)C4CN(C(=O)/C=C/CN(C)C)C4)cc3)C2)CC1`, the half-inhibitory concentration (IC50) in the series on MV4-11 is 5 nM; in the series on MOLM-13 it was 15 nM; in the series on HL-60, 1400 nM.
Take `COC(=O)N[C@H]1CCC[C@@H]1[C@](CN1CCC1)(c1cccc(F)c1)C1CCN(CC2CN(c3ccc(S(=O)(=O)C4CN(C(=O)/C=C/CN5CCCC5)C4)cc3)C2)CC1`: the IC50 with MOLM-13 worked out at 9 nM; in the series on HL-60 it was 2100 nM. In addition, the Activity is 100% at Menin (Homo sapiens) [2], 100% on Menin (Homo sapiens) [3], “Non-Toxic” in [7] and more than 10% in series [8]. Further, the result in the series with Mus musculus [5] was Active. In addition, the “fold change (FC)” value in the series on Mus musculus [6] is more than 2.
With `COC(=O)N[C@H]1CCC[C@@H]1[C@](CN1CCC1)(c1cccc(F)c1)C1CCN(CC2CN(c3ccc(S(=O)(=O)C4CN(C(=O)/C=C/CN5CCC(F)(F)CC5)C4)cc3)C2)CC1`, the IC50 in the series on MV4-11 amounted to 4 nM; in the series on MOLM-13, 20 nM; in the series with HL-60, 3200 nM. Also, the Activity at Menin (Homo sapiens) [2] and on Menin (Homo sapiens) [3] was 0% throughout.
For `COC(=O)N[C@H]1CCC[C@@H]1[C@](CN1CCC1)(c1cccc(F)c1)C1CCN(CC2CN(c3ccc(S(=O)(=O)C4CN(C(=O)/C=C/CN(C)C)C4)cc3)C2)CC1`, the IC50 was found to be 8 nM with MOLM-13 and 3000 nM with HL-60. In addition, the Activity at Menin (Homo sapiens) [2] was 75%; at Menin (Homo sapiens) [3], 100%; in series [7], “Non-Toxic”; in series [8] it was more than 10%. For the same compound, in the series on Mus musculus [5], the outcome was Active. In the series on Mus musculus [6], the “fold change (FC)” value is more than 2.
